Source: ChEMBL document CHEMBL1125420, “Synthesis and biological activity of novel folic acid analogues: pteroyl-S-alkylhomocysteine sulfoximines” (J Med Chem, 1992)

test system: L1210; assay: Compound was tested for release of tritium from 1 uM [5-3H]-dUMP into water at a con of 0.4 mM and without addition of bovine thymidylate synthase to cell suspension in absence of CH2O; assay type: functional, Mus musculus; conditions: not given
Summary of the method: (§1)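 L1210 cells (transplanted, harvested), partially permeabilized with dextran sulfate, at (2–5) × 10^7 cells/mL. Preincubated with cofactor 15 min at 37 °C with 0.2 mM NADPH, 1 mM serine or 7.5 mM CH2O, 2-mercaptoethanol, MgCl2, EDTA, NaF, 80 mM Tris-acetate pH 7.4. Then 1 μM [5-3H]dUMP added for 30 min. Where enzyme added, 0.016 unit per 0.15 mL suspension. Tritium in water given as % of total, background-corrected; two experiments in duplicate.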

With `CS(=O)(=O)CCC(NC(=O)c1ccc(NCc2cnc3nc(N)nc(O)c3n2)cc1)C(=O)O` (stereo unspecified) as the compound, how does the Tritium release read?
Its Tritium release is 4.6%.

`C[S+](=N)([O-])CCC(NC(=O)c1ccc(NCc2cnc3nc(N)nc(O)c3n2)cc1)C(=O)O` (mixture of isomers) was tested. Which Tritium release did it give?
The Tritium release was 5%.

How did the Tritium release turn out when `CC[S+](=N)([O-])CCC(NC(=O)c1ccc(NCc2cnc3nc(N)nc(O)c3n2)cc1)C(=O)O` (racemic) was run?
Its Tritium release is 4.9%.

How did the Tritium release turn out when `CCCC[S+](=N)([O-])CCC(NC(=O)c1ccc(NCc2cnc3nc(N)nc(O)c3n2)cc1)C(=O)O` (racemic) was run?
Its Tritium release is 4.4%.

`CCC[S+](=N)([O-])CCC(NC(=O)c1ccc(NCc2cnc3nc(N)nc(O)c3n2)cc1)C(=O)O` (racemic) was tested. Which Tritium release did it give?
The Tritium release was 4.3%.

For `Nc1nc(=O)c2nc(CNc3ccc(C(=O)N[C@@H](CCC(=O)O)C(=O)O)cc3)cnc2[nH]1` [FOLIC ACID], which Tritium release is on record?
The Tritium release was 20.6%.

test system: L1210; assay: Compound was tested for release of tritium from 1 uM [5-3H]-dUMP into water at a conc of 0.4 mM enzyme(bovine thymidylate synthase) was added to cell suspension in presence of CH2O; assay type: functional, Mus musculus; conditions: not given; summary of the method: as §1

With `CS(=O)(=O)CCC(NC(=O)c1ccc(NCc2cnc3nc(N)nc(O)c3n2)cc1)C(=O)O` (stereo unspecified) as the compound, how does the Tritium release read?
The Tritium release was 6.7%.

`C[S+](=N)([O-])CCC(NC(=O)c1ccc(NCc2cnc3nc(N)nc(O)c3n2)cc1)C(=O)O` (mixture of isomers) was tested. Which Tritium release did it give?
Its Tritium release is 8.3%.

With `CC[S+](=N)([O-])CCC(NC(=O)c1ccc(NCc2cnc3nc(N)nc(O)c3n2)cc1)C(=O)O` (racemic) as the compound, how does the Tritium release read?
The Tritium release was 6.8%.

With `CCCC[S+](=N)([O-])CCC(NC(=O)c1ccc(NCc2cnc3nc(N)nc(O)c3n2)cc1)C(=O)O` (racemic) as the compound, how does the Tritium release read?
Its Tritium release is 5.8%.

With `CCC[S+](=N)([O-])CCC(NC(=O)c1ccc(NCc2cnc3nc(N)nc(O)c3n2)cc1)C(=O)O` (racemic) as the compound, how does the Tritium release read?
The Tritium release was 7.3%.

Which Tritium release does the source give for `Nc1nc(=O)c2nc(CNc3ccc(C(=O)N[C@@H](CCC(=O)O)C(=O)O)cc3)cnc2[nH]1` [FOLIC ACID] here?
The Tritium release was 21.8%.

test system: L1210; assay: Compound was tested for release of tritium from 1 uM [5-3H]-dUMP into water at a con of 0.4 mM and without addition of bovine thymidylate synthase to cell suspension in absence of serine; assay type: functional, Mus musculus; conditions: not given; summary of the method: as §1

How did the Tritium release turn out when `CS(=O)(=O)CCC(NC(=O)c1ccc(NCc2cnc3nc(N)nc(O)c3n2)cc1)C(=O)O` (stereo unspecified) was run?
Its Tritium release is 3.6%.

For `C[S+](=N)([O-])CCC(NC(=O)c1ccc(NCc2cnc3nc(N)nc(O)c3n2)cc1)C(=O)O` (mixture of isomers), which Tritium release is on record?
The Tritium release was 3.9%.

With `CC[S+](=N)([O-])CCC(NC(=O)c1ccc(NCc2cnc3nc(N)nc(O)c3n2)cc1)C(=O)O` (racemic) as the compound, how does the Tritium release read?
Its Tritium release is 4.2%.

How did the Tritium release turn out when `CCCC[S+](=N)([O-])CCC(NC(=O)c1ccc(NCc2cnc3nc(N)nc(O)c3n2)cc1)C(=O)O` (racemic) was run?
Its Tritium release is 4%.

Which Tritium release does the source give for `CCC[S+](=N)([O-])CCC(NC(=O)c1ccc(NCc2cnc3nc(N)nc(O)c3n2)cc1)C(=O)O` (racemic) here?
Its Tritium release is 4.2%.

For `Nc1nc(=O)c2nc(CNc3ccc(C(=O)N[C@@H](CCC(=O)O)C(=O)O)cc3)cnc2[nH]1` [FOLIC ACID], which Tritium release is on record?
Its Tritium release is 19.1%.

test system: L1210; assay: Compound was tested for release of tritium from 1 uM [5-3H]-dUMP into water at a conc of 0.4 mM, enzyme(bovine thymidylate synthase) was added to cell suspension in presence of serine; assay type: functional, Mus musculus; conditions: not given; summary of the method: as §1

How did the Tritium release turn out when `C[S+](=N)([O-])CCC(NC(=O)c1ccc(NCc2cnc3nc(N)nc(O)c3n2)cc1)C(=O)O` (mixture of isomers) was run?
Its Tritium release is 9.5%.

test system: L1210; assay: (§2) Inhibitory activity against growth of L1210 leukemia cells in culture; assay type: functional, Mus musculus; conditions: not given
Summary of the method: (§3)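 Murine L1210 leukemia cells, duplicate cultures, exposed to increasing concentrations alongside folic acid for 48 h at 37 °C in RPMI 1640 with 10% fetal calf serum. Cells counted; IC50 (50% inhibition of control growth) read graphically; percent inhibition also taken at 0.5 mM. Averages of two experiments run in duplicate.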

`Nc1nc(=O)c2nc(CNc3ccc(C(=O)N[C@@H](CCC(=O)O)C(=O)O)cc3)cnc2[nH]1` [FOLIC ACID] was tested. Which Inhibition did it give?
Its Inhibition is 33.6%.

test system: L1210; assay: Compound was tested for release of tritium from 1 uM [5-3H]-dUMP into water at a conc of 0.4 mM enzyme(bovine thymidylate synthase) was added to cell suspension in presence of serine; assay type: functional, Mus musculus; conditions: not given; summary of the method: as §1

For `CS(=O)(=O)CCC(NC(=O)c1ccc(NCc2cnc3nc(N)nc(O)c3n2)cc1)C(=O)O` (stereo unspecified), which Tritium release is on record?
The Tritium release was 7.8%.

`CC[S+](=N)([O-])CCC(NC(=O)c1ccc(NCc2cnc3nc(N)nc(O)c3n2)cc1)C(=O)O` (racemic) was tested. Which Tritium release did it give?
The Tritium release was 8.3%.

`CCCC[S+](=N)([O-])CCC(NC(=O)c1ccc(NCc2cnc3nc(N)nc(O)c3n2)cc1)C(=O)O` (racemic) was tested. Which Tritium release did it give?
The Tritium release was 7%.

With `CCC[S+](=N)([O-])CCC(NC(=O)c1ccc(NCc2cnc3nc(N)nc(O)c3n2)cc1)C(=O)O` (racemic) as the compound, how does the Tritium release read?
The Tritium release was 9.2%.

How did the Tritium release turn out when `Nc1nc(=O)c2nc(CNc3ccc(C(=O)N[C@@H](CCC(=O)O)C(=O)O)cc3)cnc2[nH]1` [FOLIC ACID] was run?
The Tritium release was 24.1%.

test system: L1210; assay: Inhibitory activity against growth of L1210 leukemia cells in culture at 0.5 mM; assay type: functional; conditions: Mus musculus; summary of the method: as §3

`CS(=O)(=O)CCC(NC(=O)c1ccc(NCc2cnc3nc(N)nc(O)c3n2)cc1)C(=O)O` (stereo unspecified) was tested. Which inhibition at 500 µM did it give?
Its inhibition at 500 µM is 78.6%.

`C[S+](=N)([O-])CCC(NC(=O)c1ccc(NCc2cnc3nc(N)nc(O)c3n2)cc1)C(=O)O` (mixture of isomers) was tested. Which inhibition at 500 µM did it give?
Its inhibition at 500 µM is 76.4%.

With `CC[S+](=N)([O-])CCC(NC(=O)c1ccc(NCc2cnc3nc(N)nc(O)c3n2)cc1)C(=O)O` (racemic) as the compound, how does the inhibition at 500 µM read?
Its inhibition at 500 µM is 80.2%.

Which inhibition at 500 µM does the source give for `CCCC[S+](=N)([O-])CCC(NC(=O)c1ccc(NCc2cnc3nc(N)nc(O)c3n2)cc1)C(=O)O` (racemic) here?
The inhibition at 500 µM was 75.2%.

`CCC[S+](=N)([O-])CCC(NC(=O)c1ccc(NCc2cnc3nc(N)nc(O)c3n2)cc1)C(=O)O` (racemic) was tested. Which inhibition at 500 µM did it give?
Its inhibition at 500 µM is 75.2%.

test system: L1210; assay: as §2; assay type: functional, cell-based; conditions: Mus musculus; summary of the method: as §3

`CS(=O)(=O)CCC(NC(=O)c1ccc(NCc2cnc3nc(N)nc(O)c3n2)cc1)C(=O)O` (stereo unspecified) was tested. Which IC50 did it give?
Its IC50 is 390 µM.

How did the IC50 turn out when `C[S+](=N)([O-])CCC(NC(=O)c1ccc(NCc2cnc3nc(N)nc(O)c3n2)cc1)C(=O)O` (mixture of isomers) was run?
The IC50 was 190 µM.

How did the IC50 turn out when `CC[S+](=N)([O-])CCC(NC(=O)c1ccc(NCc2cnc3nc(N)nc(O)c3n2)cc1)C(=O)O` (racemic) was run?
Its IC50 is 220 µM.

Which IC50 does the source give for `CCCC[S+](=N)([O-])CCC(NC(=O)c1ccc(NCc2cnc3nc(N)nc(O)c3n2)cc1)C(=O)O` (racemic) here?
Its IC50 is 270 µM.

Which IC50 does the source give for `CCC[S+](=N)([O-])CCC(NC(=O)c1ccc(NCc2cnc3nc(N)nc(O)c3n2)cc1)C(=O)O` (racemic) here?
Its IC50 is 300 µM.

For `Nc1nc(=O)c2nc(CNc3ccc(C(=O)N[C@@H](CCC(=O)O)C(=O)O)cc3)cnc2[nH]1` [FOLIC ACID], which IC50 is on record?
The IC50 was > 10000 µM.
